Data taken from ChEMBL document CHEMBL1122917, “Vinblastin-23-oyl amino acid derivatives: chemistry, physicochemical data, toxicity, and antitumor activities against P388 and L1210 leukemias” (J Med Chem, 1985).

How the values were obtained:
Format in all cases: functional
Mus musculus [1] = assay: Percent increase in life span of DBA2 mice after inoculation with L1210 leukemia intravenously at a dose of 55 mg/kg per day; details: route intravenous
In short: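 Female DBA2 mice inoculated iv on day 0 with 10^4 L1210 cells; drugs given iv as sulfate salts in physiological saline, mostly once on day 1. %ILS from all deaths and survivors as (T/C × 100) − 100; survivors scored on days 30 and 60.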

Mus musculus [2] = assay: Number of survivors on 30th day at dose 60 mg/kg/day in 10 mice implanted with P388 leukemia cell line; 8/10
Mus musculus [3] = assay: Number of survivors on 30th day at dose 55 mg/kg/day in 10 mice implanted with P388 leukemia cell line for1,5,9 scheduled days; 2/10
Mus musculus [4] = assay: Percent increase in life span at dose 55 mg/kg/day in 10 mice implanted with P388 leukemia cell line for 1st schedule day
Mus musculus [5] = assay: Number of survivors on 60th day at dose 65 mg/kg/day in 10 mice implanted with P388 leukemia cell line for 1st scheduled day; 1/10
Mus musculus [6] = assay: Number of survivors on 30th day at dose 58 mg/kg/day in 10 mice implanted with P388 leukemia cell line;2/10
Mus musculus [7] = assay: Number of survivors of DBA2 mice on 30th day after inoculation with L1210 leukemia cell line intravenously at a dose of 65 mg/kg/day; 0/10; details: route intravenous
Mus musculus [8] = assay: Percent increase in life span at dose 65 mg/kg/day in 10 mice implanted with P388 leukemia cell line for 1st schedule day
Mus musculus [9] = assay: Number of survivors on 60th day at dose 56 mg/kg/day in 10 mice implanted with P388 leukemia cell line; 2/10
Mus musculus [10] = assay: Number of survivors on 60th day at dose 50 mg/kg/day in 10 mice implanted with P388 leukemia cell line; 5/10
Mus musculus [11] = assay: Number of survivors on 30th day at dose 60 mg/kg/day in 10 mice implanted with P388 leukemia cell line 1,5,9 scheduled days; 9/9
Mus musculus [12] = assay: Number of survivors on 30th day at dose 60 mg/kg/day in 10 mice implanted with P388 leukemia cell line for 1st scheduled day; 8/10
Mus musculus [13] = assay: Number of survivors of DBA2 mice on 30th day after inoculation with L1210 leukemia cell line intravenously at a dose of 70 mg/kg/day; 0/10; details: route intravenous
Mus musculus [14] = assay: Percent increase in life span at dose 70 mg/kg/day in 10 mice implanted with P388 leukemia cell line
In short: (§1)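 Female DBA2 mice inoculated iv on day 0 with 10^4 P388 cells; single iv treatment on day 1 with drug as sulfate salt in physiological saline. Survival followed; %ILS from all deaths and survivors as (T/C × 100) − 100, maximal MST 30 days; survivors counted on days 30 and 60. Most experiments confirmed three times.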

Mus musculus [15] = assay: Number of survivors on 30th day at dose 70 mg/kg/day in 10 mice implanted with P388 leukemia cell line; 5/11
Mus musculus [16] = assay: Number of survivors on 60th day at dose 75 mg/kg/day in 7 mice implanted with P388 leukemia cell line for 1,8,15 scheduled days in Exp-2; 2/10
Mus musculus [17] = assay: Number of survivors on 60th day at dose 7 mg/kg/day in 9 mice implanted with P388 leukemia cell line; 0/9
Mus musculus [18] = assay: Number of survivors on 30th day at dose 9 mg/kg/day in 10 mice implanted with P388 leukemia cell line; 3/10
Mus musculus [19] = assay: Percent increase in life span at dose 8 mg/kg/day in 7 mice implanted with P388 leukemia cell line for 1,8,15 schedule days from Exp-1
Mus musculus [20] = assay: Number of survivors on 60th day at dose 7 mg/kg/day in 9 mice implanted with P388 leukemia cell line;0/9
Mus musculus [21] = assay: Number of survivors of DBA2 mice on 30th day after inoculation with L1210 leukemia cell line intraperitoneally at a dose of 4 mg/kg/day; 0/10; details: route intraperitoneal
Mus musculus [22] = assay: Percent increase in life span at dose 10 mg/kg/day in 10 mice implanted with P388 leukemia cell line; in short: as §1
Mus musculus [23] = assay: Number of survivors on 60th day at dose 8 mg/kg/day in 9 mice implanted with P388 leukemia cell line; 0/9
Mus musculus [24] = assay: Number of survivors on 60th day at dose 11 mg/kg/day in 10 mice implanted with P388 leukemia cell line; 0/10
Mus musculus [25] = assay: Number of survivors on 30th day at dose 4 mg/kg/day in 10 mice implanted with P388 leukemia cell line;5/10
Mus musculus [26] = assay: Number of survivors of DBA2 mice on 30th day after inoculation with L1210 leukemia cell line intraperitoneally at a dose of 6 mg/kg/day; 0/10; details: route intraperitoneal
Mus musculus [27] = assay: Percent increase in life span of DBA2 mice after inoculation with L1210 leukemia intravenously at a dose of 0.5 mg/kg per day; details: route intravenous
Mus musculus [28] = assay: Percent increase in life span of DBA2 mice after inoculation with L1210 leukemia intravenously at a dose of 4.5 mg/kg per day; details: route intravenous
Mus musculus [29] = assay: Number of survivors of DBA2 mice on 60th day after inoculation with L1210 leukemia cell line intravenously at a dose of 0.5 mg/kg/day; 0/10; details: route intravenous
Mus musculus [30] = assay: Percent increase in life span of DBA2 mice after inoculation with L1210 leukemia intravenously at a dose of 2 mg/kg per day; details: route intravenous
Mus musculus [31] = assay: Number of survivors on 60th day at dose 1.5 mg/kg/day in 10 mice implanted with P388 leukemia cell line; 0/10
Mus musculus [32] = assay: Number of survivors of DBA2 mice on 60th day after inoculation with L1210 leukemia cell line intraperitoneally at a dose of 0.22 mg/kg/day; 0/10; details: route intraperitoneal
Mus musculus [33] = assay: Percent increase in life span at dose 0.5 mg/kg/day in 10 mice implanted with P388 leukemia cell line
Mus musculus [34] = assay: Number of survivors of DBA2 mice on 30th day after inoculation with L1210 leukemia cell line intraperitoneally at a dose of 1 mg/kg/day; 0/10; details: route intraperitoneal
Mus musculus [35] = assay: Number of survivors on 30th day at dose 3 mg/kg/day in 10 mice implanted with P388 leukemia cell line; 0/10
Mus musculus [36] = assay: Number of survivors of DBA2 mice on 60th day after inoculation with L1210 leukemia cell line intraperitoneally at a dose of 0.30 mg/kg/day; 0/10; details: route intraperitoneal
Mus musculus [37] = assay: Number of survivors on 30th day at dose 8 mg/kg/day in 10 mice implanted with P388 leukemia cell line; 0/10
Mus musculus [38] = assay: Number of survivors on 30th day at dose 7 mg/kg/day in 10 mice implanted with P388 leukemia cell line; 0/10
Mus musculus [39] = assay: Percent increase in life span at dose 3 mg/kg/day in 10 mice implanted with P388 leukemia cell line; 0/10
Mus musculus [40] = assay: Number of survivors of DBA2 mice on 30th day after inoculation with L1210 leukemia cell line intravenously at a dose of 3 mg/kg/day; 0/11; details: route intravenous

CCOC(=O)[C@H](Cc1c[nH]c2ccccc12)NC(=O)[C@@]1(O)[C@H](O)[C@]2(CC)C=CCN3CC[C@@]4(c5cc([C@@]6(C(=O)OC)C[C@H]7C[N@](CCc8c6[nH]c6ccccc86)C[C@](O)(CC)C7)c(OC)cc5N(C)[C@@]14C)[C@@H]32
ILS at 55 mg/kg/day (Mus musculus [1]): 55.3% | Survivors (Mus musculus [2]): 8 | Survivors (Mus musculus [3]): 2 | ILS at 55 mg/kg/day (Mus musculus [4]): > 261% | Survivors (Mus musculus [5]): 1 | Survivors (Mus musculus [6]): 2 | Survivors (Mus musculus [7]): 0 | ILS at 65 mg/kg/day (Mus musculus [8]): 82% | Survivors (Mus musculus [9]): 2 | Survivors (Mus musculus [10]): 5 | Survivors (Mus musculus [11]): 9 | Survivors (Mus musculus [12]): 8 | Survivors (Mus musculus [13]): 0 | ILS at 70 mg/kg/day (Mus musculus [14]): 160% | Survivors (Mus musculus [15]): 5 | Survivors (Mus musculus [16]): 2

CCOC(=O)[C@@H](NC(=O)[C@@]1(O)[C@H](O)[C@]2(CC)C=CCN3CC[C@@]4(c5cc([C@@]6(C(=O)OC)C[C@H]7C[N@](CCc8c6[nH]c6ccccc86)C[C@](O)(CC)C7)c(OC)cc5N(C)[C@@]14C)[C@@H]32)[C@@H](C)CC
Survivors (Mus musculus [17]): 0 | Survivors (Mus musculus [18]): 3 | ILS at 8 mg/kg/day (Mus musculus [19]): 119%

CC[C@]1(O)C[C@@H]2CN(CCc3c([nH]c4ccccc34)[C@@](C(=O)OC)(c3cc4c(cc3OC)N(C)[C@H]3[C@@](O)(C(=O)OC)[C@H](OC(C)=O)[C@]5(CC)C=CCN6CC[C@]43[C@@H]65)C2)C1 [VINBLASTINE]
Survivors (Mus musculus [20]): 0 | Survivors (Mus musculus [21]): 0 | ILS at 10 mg/kg/day (Mus musculus [22]): 81% | Survivors (Mus musculus [23]): 0 | Survivors (Mus musculus [24]): 0 | Survivors (Mus musculus [25]): 5 | Survivors (Mus musculus [26]): 0

CC[C@]1(O)C[C@H]2CN(CCc3c([nH]c4ccccc34)[C@@](C(=O)OC)(c3cc4c(cc3OC)N(C=O)[C@H]3[C@@](O)(C(=O)OC)[C@H](OC(C)=O)[C@]5(CC)C=CCN6CC[C@]43[C@@H]65)C2)C1 [VINCRISTINE]
ILS at 0.5 mg/kg/day (Mus musculus [27]): 1% | ILS at 4.5 mg/kg/day (Mus musculus [28]): 20% | Survivors (Mus musculus [29]): 0 | ILS at 2 mg/kg/day (Mus musculus [30]): 16% | Survivors (Mus musculus [31]): 0 | Survivors (Mus musculus [32]): 0 | ILS at 0.5 mg/kg/day (Mus musculus [33]): 4% | Survivors (Mus musculus [34]): 0

CC[C@]1(O)C[C@@H]2CN(CCc3c([nH]c4ccccc34)[C@@](C(=O)OC)(c3cc4c(cc3OC)N(C)[C@H]3[C@@](O)(C(N)=O)[C@H](O)[C@]5(CC)C=CCN6CC[C@]43[C@@H]65)C2)C1 [VINDESINE]
Survivors (Mus musculus [35]): 0 | Survivors (Mus musculus [36]): 0 | Survivors (Mus musculus [37]): 0 | Survivors (Mus musculus [38]): 0 | ILS at 3 mg/kg/day (Mus musculus [39]): 49.2% | Survivors (Mus musculus [40]): 0
